Data as given in ChEMBL document CHEMBL4373630, “Rapid kill assessment of an N-arylated NH125 analogue against drug-resistant microorganisms” (Medchemcomm, 2019).
Active and inactive are the calls of the source. The rule behind the calls is not given here.

Columns and labels:
[1] = Cytotoxicity against human HEK293 cells after 48 hrs by MTT assay; assay type: cell-based
Outline: (§1)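 HEK 293 cells, 10^4 per well, in DMEM with 10% FBS and penicillin/streptomycin, were left overnight at 37 °C under 5% CO2. MTT was added for 3 h and dissolved in DMSO, then OD570 was read. Six replicates per treatment; percent kill = (1 – test OD570/untreated OD570) × 100%; CC50 taken as the half-maximal toxic concentration.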

HEK293 = assay: Cytotoxicity against human HEK293 cells assessed as reduction in viability at 25 uM after 48 hrs by MTT assay relative to control; assay type: cell-based; settings: hek293, 48 h; outline: as §1
Staphylococcus aureus [2] = assay: Antibacterial activity against methicillin-resistant Staphylococcus aureus ATCC BAA 1707 assessed as as reduction in bacterial load by measuring reduction in colony forming units at 50 uM treated with 18 days old solution of test compound for 10 mins followed by subculturing and further incubated for over night by time-kill kinetic assay; assay type: functional
Outline: (§2)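 Compound was prepared at 50 μM in LB and stored on the shelf for 18 days or 111 days. Exponentially growing MRSA 1707 (overnight culture diluted 1:1000 in LB) was exposed to the stored solution for 10 min at 37 °C with 250 rpm shaking. Aliquots were serially diluted, plated on LB agar and incubated overnight at 37 °C. CFU/mL were compared with vehicle control.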

Staphylococcus aureus [3] = assay: Bactericidal activity against methicillin-resistant Staphylococcus aureus ATCC BAA 1707 at 50 uM after 3 mins by time-kill kinetic assay relative to control; assay type: functional
Outline: (§3)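 Overnight culture diluted 1:1000 into LB containing compound at the set concentration or DMSO vehicle alone, then shaken at 250 rpm at 37 °C. At 1, 3, 5 and 10 min, aliquots were serially diluted and plated on LB 1.5% agar and incubated overnight at 37 °C. CFU/mL were taken from plates with 30–300 colonies and compared with vehicle control. Three replicates came from separate colonies.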

Staphylococcus aureus [4] = assay: Bactericidal activity against methicillin-resistant Staphylococcus aureus ATCC BAA 1707 assessed as as reduction in bacterial load by measuring reduction in colony forming units at 50 uM preincubated for 1 min followed by subculturing and further incubated for over night by time-kill kinetic assay; assay type: functional; outline: as §3
Staphylococcus aureus [5] = assay: Antibacterial activity against methicillin-resistant Staphylococcus aureus ATCC BAA 1707 at 50 uM treated with 18 days old solution of test compound for 10 mins relative to control; assay type: functional; outline: as §2
Staphylococcus aureus [6] = assay: Bactericidal activity against methicillin-resistant Staphylococcus aureus ATCC BAA 1707 at 50 uM after 1 min by time-kill kinetic assay relative to control; assay type: functional; outline: as §3
Staphylococcus aureus [7] = assay: Bactericidal activity against methicillin-resistant Staphylococcus aureus ATCC BAA 1707 assessed as as reduction in bacterial load by measuring reduction in colony forming units at 50 uM preincubated for 5 to 10 min followed by subculturing and further incubated for over night by time-kill kinetic assay; assay type: functional; outline: as §3
Staphylococcus aureus [8] = assay: Bactericidal activity against methicillin-resistant Staphylococcus aureus ATCC BAA 1707 assessed as as reduction in bacterial load by measuring reduction in colony forming units at 50 uM preincubated for 3 min followed by subculturing and further incubated for over night by time-kill kinetic assay; assay type: functional; outline: as §3
Staphylococcus aureus [9] = assay: Antibacterial activity against methicillin-resistant Staphylococcus aureus ATCC BAA 1707 at 50 uM treated with 111 days old solution of test compound for 10 mins relative to control; assay type: functional; outline: as §2
Staphylococcus aureus [10] = assay: Antibacterial activity against methicillin-resistant Staphylococcus aureus ATCC BAA 1707 assessed as as reduction in bacterial load by measuring reduction in colony forming units at 50 uM treated with 111 days old solution of test compound for 10 mins followed by subculturing and further incubated for over night by time-kill kinetic assay; assay type: functional, organism-based; outline: as §2
Staphylococcus aureus [11] = assay: Bactericidal activity against methicillin-resistant Staphylococcus aureus ATCC BAA 1707 at 50 uM after 5 to 10 mins by time-kill kinetic assay relative to control; assay type: functional; outline: as §3
Klebsiella pneumoniae = assay: Antibacterial activity against Klebsiella pneumoniae ATCC 13883 after 16 to 18 hrs by CLSI protocol based broth microdilution assay; assay type: functional
Staphylococcus aureus [12] = assay: Bactericidal activity against methicillin-resistant Staphylococcus aureus ATCC BAA 1707 at 20 uM after 5 mins by time-kill kinetic assay relative to control; assay type: functional; outline: as §3
[13] = tested on: Staphylococcus epidermidis; assay: Antibacterial activity against methicillin-resistant Staphylococcus epidermidis ATCC 35984 after 16 to 18 hrs by CLSI protocol based broth microdilution assay; assay type: functional
Enterococcus faecium [14] = assay: Antibacterial activity against vancomycin-resistant Enterococcus faecium ATCC 700221 after 16 to 18 hrs by CLSI protocol based broth microdilution assay; assay type: functional
[15] = tested on: Staphylococcus epidermidis; assay: Bactericidal activity against methicillin-resistant Staphylococcus epidermidis ATCC 35984 assessed as as reduction in bacterial load by measuring reduction in colony forming units at 50 uM preincubated for 5 to 10 min followed by subculturing and further incubated for over night by time-kill kinetic assay; assay type: functional; outline: as §3
Acinetobacter baumannii [16] = assay: Bactericidal activity against multidrug-resistant Acinetobacter baumannii ATCC 1794 assessed as as reduction in bacterial load by measuring reduction in colony forming units at 50 uM preincubated for 10 min followed by subculturing and further incubated for over night by time-kill kinetic assay; assay type: functional; outline: as §3
Cryptococcus neoformans [17] = assay: Fungicidal activity against Cryptococcus neoformans ATCC 66031 assessed as as reduction in bacterial load by measuring reduction in colony forming units at 50 uM preincubated for 5 to 10 min followed by subculturing and further incubated for 1 or 2 days by time-kill kinetic assay; assay type: functional
Outline: (§4)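 C. neoformans ATCC 66031 was streaked on YPD agar for two days at 37 °C, and single colonies were grown overnight in YPD at 37 °C, 250 rpm. Overnight cultures were diluted in fresh YPD with compound in DMSO at 50 μM final, or DMSO alone, and kept at 37 °C, 250 rpm. Aliquots were diluted and plated on YPD agar, and colonies counted after 1–2 days at 37 °C. Triplicate; CFU per mL.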

Staphylococcus aureus [18] = assay: Antibacterial activity against methicillin-resistant Staphylococcus aureus ATCC BAA 1707 after 16 to 18 hrs by CLSI protocol based broth microdilution assay; assay type: functional
Acinetobacter baumannii [19] = assay: Bactericidal activity against multidrug-resistant Acinetobacter baumannii ATCC 1794 at 50 uM after 10 mins by time-kill kinetic assay relative to control; assay type: functional; outline: as §3
Acinetobacter baumannii [20] = assay: Bactericidal activity against multidrug-resistant Acinetobacter baumannii ATCC 1794 at 50 uM after 5 mins by time-kill kinetic assay relative to control; assay type: functional; outline: as §3
Acinetobacter baumannii [21] = assay: Bactericidal activity against multidrug-resistant Acinetobacter baumannii ATCC 1794 assessed as as reduction in bacterial load by measuring reduction in colony forming units at 50 uM preincubated for 5 min followed by subculturing and further incubated for over night by time-kill kinetic assay; assay type: functional; outline: as §3
Acinetobacter baumannii [22] = assay: Antibacterial activity against multidrug-resistant Acinetobacter baumannii ATCC 1794 after 16 to 18 hrs by CLSI protocol based broth microdilution assay; assay type: functional
Enterococcus faecium [23] = assay: Bactericidal activity vancomycin-resistant Enterococcus faecium ATCC 700221 at 50 uM after 5 to 10 mins by time-kill kinetic assay relative to control; assay type: functional; outline: as §3
Escherichia coli = assay: Antibacterial activity against Escherichia coli clinical isolate UAEC-1 after 16 to 18 hrs by CLSI protocol based broth microdilution assay; assay type: functional
Cryptococcus neoformans [24] = assay: Fungicidal activity against Cryptococcus neoformans ATCC 66031 at 50 uM after 5 to 10 mins by time-kill kinetic assay relative to control; assay type: functional; outline: as §4
Staphylococcus aureus [25] = assay: Bactericidal activity against methicillin-resistant Staphylococcus aureus ATCC BAA 1707 assessed as as reduction in bacterial load by measuring reduction in colony forming units at 20 uM preincubated for 10min followed by subculturing and further incubated for over night by time-kill kinetic assay; assay type: functional; outline: as §3
Staphylococcus aureus [26] = assay: Bactericidal activity against methicillin-resistant Staphylococcus aureus ATCC BAA 1707 at 20 uM after 10 mins by time-kill kinetic assay relative to control; assay type: functional; outline: as §3
[27] = tested on: Staphylococcus epidermidis; assay: Bactericidal activity against methicillin-resistant Staphylococcus epidermidis ATCC 35984 at 50 uM after 5 to 10 mins by time-kill kinetic assay relative to control; assay type: functional; outline: as §3
Staphylococcus aureus [28] = assay: Bactericidal activity against methicillin-resistant Staphylococcus aureus ATCC BAA 1707 at 5 uM after 10 mins by time-kill kinetic assay relative to control; assay type: functional; outline: as §3
Enterococcus faecium [29] = assay: Bactericidal activity vancomycin-resistant Enterococcus faecium ATCC 700221 assessed as as reduction in bacterial load by measuring reduction in colony forming units at 50 uM preincubated for 5 to 10 min followed by subculturing and further incubated for over night by time-kill kinetic assay; assay type: functional; outline: as §3
Staphylococcus aureus [30] = assay: Bactericidal activity against methicillin-resistant Staphylococcus aureus ATCC BAA 1707 assessed as as reduction in bacterial load by measuring reduction in colony forming units at 20 uM preincubated for 5 min followed by subculturing and further incubated for over night by time-kill kinetic assay; assay type: functional; outline: as §3
Staphylococcus aureus [31] = assay: Bactericidal activity against methicillin-resistant Staphylococcus aureus ATCC BAA 1707 assessed as as reduction in bacterial load by measuring reduction in colony forming units at 5 uM preincubated for 5 min followed by subculturing and further incubated for over night by time-kill kinetic assay; assay type: functional; outline: as §3
Staphylococcus aureus [32] = assay: Bactericidal activity against methicillin-resistant Staphylococcus aureus ATCC BAA 1707 assessed as as reduction in bacterial load by measuring reduction in colony forming units at 5 uM preincubated for 10 min followed by subculturing and further incubated for over night by time-kill kinetic assay; assay type: functional; outline: as §3

CCCCCCCCCCCCCCCC[n+]1ccn(Cc2ccccc2)c1C.[I-]
CC50 at 48 h [1]: 2410 nM
Activity (HEK293): 100%

CCCCCCCCCCCCCCCC[N+](C)(C)Cc1ccccc1.[Cl-] [CETALKONIUM CHLORIDE]
CC50 at 48 h [1]: 6840 nM
Activity (Staphylococcus aureus [2]): >3 log10CFU/ml
Activity (Staphylococcus aureus [3]): 99.99%
Activity (Staphylococcus aureus [4]): 4 log10CFU/ml
Activity (Staphylococcus aureus [5]): >99%
Activity (Staphylococcus aureus [6]): 99.99%
Activity (Staphylococcus aureus [7]): >6 log10CFU/ml
Activity (HEK293): 100%
Activity (Staphylococcus aureus [8]): 4 log10CFU/ml
Activity (Staphylococcus aureus [9]): >99%
Activity (Staphylococcus aureus [10]): Active
Activity (Staphylococcus aureus [11]): 100%

CCCCCCCCCCCCCCCCn1cc[n+](-c2ccccc2)c1C
MIC (Klebsiella pneumoniae): 6.25 µM
Activity (Staphylococcus aureus [12]): 99.9%
MIC [13]: 1.17 µM
CC50 at 48 h [1]: < 1560 nM
MIC (Enterococcus faecium [14]): 3.13 µM
Activity (Staphylococcus aureus [2]): >3 log10CFU/ml
Activity [15]: 6 log10CFU/ml
Activity (Acinetobacter baumannii [16]): >6 log10CFU/ml
Activity (Cryptococcus neoformans [17]): 7 log10CFU/ml
MIC (Staphylococcus aureus [18]): 1.56 µM
Activity (Acinetobacter baumannii [19]): >99.9999%
Activity (Acinetobacter baumannii [20]): 99.9%
Activity (Staphylococcus aureus [3]): 99.99%
Activity (Acinetobacter baumannii [21]): 3 log10CFU/ml
MIC (Acinetobacter baumannii [22]): 12.5 µM
Activity (Staphylococcus aureus [4]): 4 log10CFU/ml
Activity (Staphylococcus aureus [5]): >99%
Activity (Staphylococcus aureus [6]): 99.99%
Activity (Staphylococcus aureus [7]): >6 log10CFU/ml
Activity (Enterococcus faecium [23]): 99.9999%
Activity (HEK293): 100%
MIC (Escherichia coli): 6.25 µM
Activity (Cryptococcus neoformans [24]): 100%
Activity (Staphylococcus aureus [25]): 4 log10CFU/ml
Activity (Staphylococcus aureus [26]): 99.99%
Activity [27]: 99.9999%
Activity (Staphylococcus aureus [28]): 90%
Activity (Staphylococcus aureus [8]): 4 log10CFU/ml
Activity (Enterococcus faecium [29]): 6 log10CFU/ml
Activity (Staphylococcus aureus [9]): >99%
Activity (Staphylococcus aureus [10]): Active
Activity (Staphylococcus aureus [30]): 3 log10CFU/ml
Activity (Staphylococcus aureus [11]): 100%
Activity (Staphylococcus aureus [31]): <1 log10CFU/ml
Activity (Staphylococcus aureus [32]): 1 log10CFU/ml
